The target in assay [1] is Ca^2+-bound CaM C-lobe (residues 80–149) (Homo sapiens, UniProt P0DP23). The experiment in a line: ITC, peptide binding to isolated CaM C-lobe. The following applies: for ΔH1: ITC one-site model, isolated CaM C-lobe, 27 °C, pH 7.0, 1 mM CaCl2; for fold decrease in binding affinity to CaM C-lobe caused by mutation: versus CaM2^WT, ITC. A digest of the protocol: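 Wild-type and point-mutant CNGB1 peptides (DMSO-d6 stocks, UV–vis quantified) and the recombinant Ca2+-bound CaM C-lobe fragment were exchanged into 20 mM Tris pH 7.0, 100 mM KCl, 1 mM CaCl2. At 27 °C, 50 μM peptide in the cell was titrated with 0.5 mM C-lobe over 34 injections. Isotherms were fitted to a one-site model.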
(Isothermal titration calorimetry measures the heat released or taken up as one component is titrated into another.)

The target of assay [2] is Ca^2+-bound CaM N-lobe (residues 1–80) (Homo sapiens, UniProt P0DP23). The experiment in a line: ITC, peptide binding to isolated CaM N-lobe. To be noted: for ΔH1: ITC, isolated CaM N-lobe, 27 °C, pH 7.0, 1 mM CaCl2. The method in brief:
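The isolated recombinant Ca2+-bound CaM N-lobe and CNGB1 peptides (DMSO-d6 stocks, UV–vis quantified) were buffer-exchanged into 20 mM Tris pH 7.0, 100 mM KCl, 1 mM CaCl2. At 27 °C, 50 μM peptide in the cell was titrated with 0.5 mM N-lobe over 34 injections. The CaM1 isotherm was fitted to a one-site model and the CaM2 isotherm to a two-site model.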

Assay [3] addresses Ca^2+-bound CaM (full-length calmodulin) (Homo sapiens, UniProt P0DP23). The experiment in a line: ITC, peptide binding to full-length Ca2+-bound CaM. To be noted: for K2: association constant, site 2; for K2 / ΔH1 / ΔH2: ITC two-site model, 27 °C, pH 7.0, 1 mM CaCl2; for ΔH1: higher-affinity exothermic site; for ΔH2: lower-affinity endothermic site. A digest of the protocol: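 Calorimetry at 27 °C used CNGB1 CaM-binding-domain peptides (DMSO-d6 stocks, quantified by UV–vis) and recombinant Ca2+-bound CaM, both exchanged into 20 mM Tris pH 7.0, 100 mM KCl, 1 mM CaCl2. Peptide at 50 μM in the cell was titrated with 0.5 mM CaM over 34 injections, and the isotherm was fitted to a two-site model. The apoCaM comparison used 20 mM Tris pH 8.0, 100 mM KCl, 2 mM EGTA with a one-site fit.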

Assay [4] concerns the target Ca^2+-free CaM (apoCaM) (Homo sapiens, UniProt P0DP23). Put plainly: ITC, peptide binding to Ca2+-free CaM. The following applies: ITC one-site model; 27 °C; 20 mM Tris pH 8.0, 100 mM KCl, 2 mM EGTA. The method in brief: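 Recombinant calmodulin (Ca²⁺-free) titrated into a synthetic CNGB1 CaM-binding-domain peptide (residues 1120–1147; dissolved in DMSO-d₆, quantified by UV–vis). Both were exchanged into 20 mM Tris pH 8.0, 100 mM KCl, 2 mM EGTA. Peptide was 50 μM in the cell and CaM was 0.5 mM in the syringe, over 34 injections at 27 °C. The isotherm was fit to a one-site model for ΔH.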

Here are results for five compounds from publication PMC9810080 (Biochemistry, 2022).

SMILES strings stand for the structures. Residues, ends and D or L forms follow the SMILES beside them.

With `CC(C)C[C@H](NC(=O)[C@H](C)NC(=O)[C@H](C)NC(=O)[C@H](CC(C)C)NC(=O)[C@H](CCC(=O)O)NC(=O)[C@H](CCCCN)NC(=O)[C@H](CC(C)C)NC(=O)[C@H](CCCNC(=N)N)NC(=O)[C@H](C)NC(=O)[C@H](CCCNC(=N)N)NC(=O)[C@H](CCC(=O)O)NC(=O)[C@H](Cc1c[nH]cn1)NC(=O)[C@H](C)NC(=O)[C@H](CC(C)C)NC(=O)[C@H](CCCCN)NC(=O)CNC(=O)CNC(=O)[C@H](CCCCN)NC(=O)[C@H](C)NC(=O)CNC(=O)[C@H](CCCCN)NC(=O)CNC(=O)CN)C(=O)N[C@@H](CCC(=O)O)C(=O)N[C@@H](C)C(=O)N[C@@H](C)C(=O)N[C@@H](C)C(=O)N[C@@H](CCCCN)C(=O)O` [CaM2^L1132E] (H-GGKGAKGGKLAHERARLKELAALEAAAK-OH; N-terminus and C-terminus assumed), in assay [1], the ΔH1 result is “+3.1 ± 0.5 kcal/mol” and the “fold decrease in binding affinity to CaM C-lobe caused by mutation” value was “more than 500 fold”.
Compound `CC[C@H](C)[C@H](NC(=O)[C@H](CC(C)C)NC(=O)[C@H](CCCCN)NC(=O)[C@H](CCC(=O)O)NC(=O)[C@H](CCCCN)NC(=O)[C@@H](NC(=O)[C@H](CCCCN)NC(=O)[C@H](CCC(=O)O)NC(=O)[C@@H](NC(=O)[C@H](CCCNC(=N)N)NC(=O)[C@H](CCC(=O)O)NC(=O)[C@H](CCCCN)NC(=O)[C@H](Cc1ccccc1)NC(=O)[C@H](CC(C)C)NC(=O)[C@H](CCCCN)NC(=O)[C@@H](NC(=O)[C@H](CC(C)C)NC(=O)[C@H](CCC(=O)O)NC(=O)[C@H](CCC(N)=O)NC(=O)[C@H](CC(C)C)NC(=O)[C@H](CCCNC(=N)N)NC(=O)[C@H](CC(=O)O)NC(=O)[C@@H](N)CC(N)=O)C(C)C)[C@@H](C)O)C(C)C)C(=O)N[C@@H](CC(=O)O)C(=O)N1CCC[C@H]1C(=O)O` [CaM1] (H-NDRLQELVKLFKERTEKVKEKLIDP-OH; N-terminus and C-terminus assumed) registered a ΔH1 in assay [2] of -2.5 ± 0.2 kcal/mol. Further, the “fold higher affinity for CaM N-lobe compared to CaM C-lobe” value in assay [2] (from ITC with isolated lobes) is given as “at least fivefold”. In assay [3], the K2 was 4.2 ± 0.5 × 10^3 M^−1, the ΔH1 was -7.5 ± 0.2 kcal/mol and the ΔH2 result is reported as “+40 ± 4 kcal/mol”. Moreover, in assay [3] (comparison of NMR spectral changes and ITC), the “fold higher affinity for Ca^2+-bound CaM compared to apoCaM” value was “at least 100 fold”.
With `CC(C)C[C@H](NC(=O)[C@H](C)NC(=O)[C@H](C)NC(=O)[C@H](CC(C)C)NC(=O)[C@H](CCC(=O)O)NC(=O)[C@H](CCCCN)NC(=O)[C@H](CCC(=O)O)NC(=O)[C@H](CCCNC(=N)N)NC(=O)[C@H](C)NC(=O)[C@H](CCCNC(=N)N)NC(=O)[C@H](CC(C)C)NC(=O)[C@H](Cc1c[nH]cn1)NC(=O)[C@H](C)NC(=O)[C@H](CC(C)C)NC(=O)[C@H](CCCCN)NC(=O)CNC(=O)CNC(=O)[C@H](CCCCN)NC(=O)[C@H](C)NC(=O)CNC(=O)[C@H](CCCCN)NC(=O)CNC(=O)CN)C(=O)N[C@@H](CCC(=O)O)C(=O)N[C@@H](C)C(=O)N[C@@H](C)C(=O)N[C@@H](C)C(=O)N[C@@H](CCCCN)C(=O)O` [CaM2^L1136E] (H-GGKGAKGGKLAHLRAREKELAALEAAAK-OH; N-terminus and C-terminus assumed), in assay [1], the ΔH1 result is given as “+2.6 ± 1.8 kcal/mol” and the “fold decrease in binding affinity to CaM C-lobe caused by mutation” value is listed as “more than 500 fold”.
Regarding `CC(C)C[C@H](NC(=O)[C@H](C)NC(=O)[C@H](C)NC(=O)[C@H](CC(C)C)NC(=O)[C@H](CCC(=O)O)NC(=O)[C@H](CCCCN)NC(=O)[C@H](CC(C)C)NC(=O)[C@H](CCCNC(=N)N)NC(=O)[C@H](C)NC(=O)[C@H](CCCNC(=N)N)NC(=O)[C@H](CC(C)C)NC(=O)[C@H](Cc1c[nH]cn1)NC(=O)[C@H](C)NC(=O)[C@H](CC(C)C)NC(=O)[C@H](CCCCN)NC(=O)CNC(=O)CNC(=O)[C@H](CCCCN)NC(=O)[C@H](C)NC(=O)CNC(=O)[C@H](CCCCN)NC(=O)CNC(=O)CN)C(=O)N[C@@H](CCC(=O)O)C(=O)N[C@@H](C)C(=O)N[C@@H](C)C(=O)N[C@@H](C)C(=O)N[C@@H](CCCCN)C(=O)O` [CaM2] (H-GGKGAKGGKLAHLRARLKELAALEAAAK-OH; N-terminus and C-terminus assumed), the ΔH entry in assay [4] was “+2.1 ± 0.4 kcal/mol”. This compound also gave a ΔH1 in assay [1] of -2.0 ± 0.1 kcal/mol. Also, in assay [3], the K2 is listed as 2.9 ± 0.5 × 10^6 M^−1, the ΔH1 was -4.5 ± 1.6 kcal/mol and the ΔH2 result is “+16 ± 2 kcal/mol”. Also, in assay [3] (biphasic ITC isotherm), the “binding stoichiometry at saturation (peptide:CaM)” value is listed as “two CaM2 molecules are bound to one molecule of CaM”.
Turning to `CC[C@H](C)[C@H](NC(=O)[C@H](CC(C)C)NC(=O)[C@H](CCCCN)NC(=O)[C@H](CCC(=O)O)NC(=O)[C@H](CCCCN)NC(=O)[C@@H](NC(=O)[C@H](CCCCN)NC(=O)[C@H](CCC(=O)O)NC(=O)[C@@H](NC(=O)[C@H](CCCNC(=N)N)NC(=O)[C@H](CCC(=O)O)NC(=O)[C@H](CCCCN)NC(=O)[C@H](CCC(=O)O)NC(=O)[C@H](CC(C)C)NC(=O)[C@H](CCCCN)NC(=O)[C@@H](NC(=O)[C@H](CC(C)C)NC(=O)[C@H](CCC(=O)O)NC(=O)[C@H](CCC(N)=O)NC(=O)[C@H](CC(C)C)NC(=O)[C@H](CCCNC(=N)N)NC(=O)[C@H](CC(=O)O)NC(=O)[C@@H](N)CC(N)=O)C(C)C)[C@@H](C)O)C(C)C)C(=O)N[C@@H](CC(=O)O)C(=O)N1CCC[C@H]1C(=O)O` [CaM1^F575E] (H-NDRLQELVKLEKERTEKVKEKLIDP-OH; N-terminus and C-terminus assumed), in assay [2], the ΔH1 entry is given as “+0.7 ± 0.5 kcal/mol”.
